Calls of active or inactive are those of the source. The rule behind the calls is not given here.

Our source for the max activation values is ChEMBL document CHEMBL2176944, “2-(3-Oxo-1,3-diphenylpropyl)malonic acids as potent allosteric ligands of the PIF pocket of phosphoinositide-dependent kinase-1: development and prodrug concept” (J Med Chem, 2012).

The assay deals with T1, 3-phosphoinositide-dependent protein kinase 1 (Homo sapiens) (UniProt O15530).
T1 sequence (whole entry): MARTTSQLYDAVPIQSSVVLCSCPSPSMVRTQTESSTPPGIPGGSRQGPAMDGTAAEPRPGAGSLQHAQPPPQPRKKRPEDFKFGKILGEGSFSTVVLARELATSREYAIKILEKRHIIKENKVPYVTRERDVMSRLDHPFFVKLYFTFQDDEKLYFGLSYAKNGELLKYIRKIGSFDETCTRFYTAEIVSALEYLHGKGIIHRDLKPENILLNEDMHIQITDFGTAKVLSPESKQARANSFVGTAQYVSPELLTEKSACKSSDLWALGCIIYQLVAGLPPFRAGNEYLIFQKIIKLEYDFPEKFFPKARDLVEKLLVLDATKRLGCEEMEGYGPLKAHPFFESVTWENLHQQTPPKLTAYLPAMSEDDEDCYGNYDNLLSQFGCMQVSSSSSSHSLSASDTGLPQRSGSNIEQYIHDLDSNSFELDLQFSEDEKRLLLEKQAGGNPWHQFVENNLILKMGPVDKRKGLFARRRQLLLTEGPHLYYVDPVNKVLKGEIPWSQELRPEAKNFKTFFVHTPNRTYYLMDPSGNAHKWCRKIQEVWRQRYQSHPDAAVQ
The assay is described as follows: Activation of PDK1 using KTFCGTPEYLAPEVRR as substrate and [gamma32P]-ATP/Mg2+ by phosphor imaging analysis relative to control. In outline:
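Radioactive kinase assay with 0.25 μM PDK1 and [γ32P]ATP. Phosphorylated peptide was captured on P81 phosphocellulose paper and detected by phosphorimaging. Activation is expressed relative to DMSO control (=100%). AC50 is the concentration giving half-maximal activation. Values are the mean of at least two independent experiments.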
`O=C(C[C@@H](c1ccccc1)C(C(=O)O)C(=O)O)c1ccc(C(F)(F)F)cc1` registered a max activation of 2.
For the molecule `O=C(C[C@H](c1ccccc1)C(C(=O)O)C(=O)O)c1ccc(C(F)(F)F)cc1`, the max activation was found to be 5.5.
As for `CCc1ccc(C(=O)CC(CC(=O)O)c2ccccc2)cc1` (racemic), the figure is 2.
As for `CCc1ccc(C(=O)CC(c2ccc(Cl)cc2)C(C(=O)O)C(=O)O)cc1` (racemic), the max activation was 3.
The value for `CCc1ccc(C(=O)CC(c2ccccc2)C(C(=O)O)C(=O)O)cc1` (racemic) was 5; that for `COc1ccc2cc(C(=O)CC(c3ccccc3)C(C(=O)O)C(=O)O)ccc2c1` (racemic) was 3.6; that for `O=C(CC(c1cc(-c2ccccc2)cs1)C(C(=O)O)C(=O)O)c1ccc(C(F)(F)F)cc1` (racemic) was “inactive”.
Consider `O=C(CC(c1ccc(Cl)cc1)C(C(=O)O)C(=O)O)c1ccc(Br)cc1` (racemic), for which the max activation was 3.
Take `O=C(CC(c1ccc(Cl)cc1)C(C(=O)O)C(=O)O)c1ccc(C(F)(F)F)cc1` (racemic): the max activation was 3.5.
For the molecule `O=C(CC(c1ccc(Cl)cc1)C(C(=O)O)C(=O)O)c1ccc(Cl)cc1` (racemic), the max activation turned out to be 2.
As for `O=C(CC(c1ccc(Cl)cc1)C(C(=O)O)C(=O)O)c1ccc(I)cc1` (racemic), the figure is 3.8; as for `O=C(CC(c1ccc(Cl)cc1)C(C(=O)O)C(=O)O)c1ccc(O)cc1` (racemic), “inactive”; as for `O=C(CC(c1ccc2ccccc2c1)C(C(=O)O)C(=O)O)c1ccc2ccccc2c1` (racemic), 4.8.
As for `O=C(CC(c1ccccc1)C(C(=O)O)C(=O)O)c1c[nH]c2ccccc12` (racemic), the figure is 3.
`O=C(CC(c1ccccc1)C(C(=O)O)C(=O)O)c1ccc(Br)cc1` (racemic) registered a max activation of 3.7.
`O=C(CC(c1ccccc1)C(C(=O)O)C(=O)O)c1ccc(Oc2ccccc2)cc1` (racemic) returned a max activation of 7.
The value for `O=C(CC(c1ccccc1)C(C(=O)O)C(=O)O)c1ccc2c(ccc3ccccc32)c1` (racemic) was 3.7; that for `O=C(CC(c1ccccc1)C(C(=O)O)C(=O)O)c1ccc2ccccc2c1` (racemic) was 4.
As for `O=C(CC(c1ccccc1)C(C(=O)O)C(=O)O)c1cccc(Cl)c1` (racemic), the figure is 2.6.
The value for `O=C(O)CC(CC(=O)c1ccc(Br)cc1)c1ccccc1` (racemic) was 2; that for `O=C(O)CC(CC(=O)c1ccc(C(F)(F)F)cc1)c1ccc(Cl)cc1` (racemic) was “inactive”; that for `O=C(O)CC(CC(=O)c1ccc(C(F)(F)F)cc1)c1ccccc1` (racemic) was 4.
In the case of `O=C(O)CC(CC(=O)c1ccc(Cl)cc1)c1ccc(Cl)cc1` (racemic), the max activation entry was “inactive”.
As for `O=C(O)CC(CC(=O)c1ccc(Cl)cc1)c1ccccc1` (racemic), the figure is 3; as for `O=C(O)CC(CC(=O)c1ccc(I)cc1)c1ccc(Cl)cc1` (racemic), 2.5.
For `O=C(O)CC(CC(=O)c1ccc(I)cc1)c1ccccc1` (racemic), the max activation stood at 4.
As for `O=C(O)CC(CC(=O)c1ccc(Oc2ccccc2)cc1)c1ccccc1` (racemic), the figure is 2.8; as for `O=C(O)CC(CC(=O)c1ccc2c(ccc3ccccc32)c1)c1ccccc1` (racemic), 1.5.
The value for `O=C(O)CC(CC(=O)c1ccc2cc(O)ccc2c1)c1ccccc1` (racemic) was 3; that for `O=C(O)CC(CC(=O)c1ccc2ccccc2c1)c1ccc2ccccc2c1` (racemic) was 3.4; that for `O=C(O)CC(CC(=O)c1ccc2ccccc2c1)c1ccccc1` (racemic) was 2.5.
`O=C(O)CC(CC(=O)c1cccc(Cl)c1)c1ccccc1` (racemic) displayed a max activation of 2.5.
